Data reported in ChEMBL document CHEMBL1149345, “Pyrrolo[1,2-b][1,2,5]benzothiadiazepines (PBTDs): A new class of agents with high apoptotic activity in chronic myelogenous leukemia K562 cells and in cells from patients at onset and who were imatinib-resistant” (2006).
Active and inactive are the calls of the source. No cut-off for these calls is given here.

How the values were obtained:
K562 [1] = experiment: Apoptotic activity against human K562 cell line at 10 uM after 16 hrs; assay type: functional
Outline: (§1)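 K562 cells exposed at 10 µM for 8, 16, 24 and 48 h, run alongside imatinib reference and untreated control cells. Result is % apoptosis as mean ± SD of triplicate experiments. Morphology (chromatin condensation, micronuclei, vacuolization) checked by electron microscopy.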

K562 [2] = experiment: Apoptotic activity against human K562 cell line at 10 uM after 48 hrs; assay type: functional; outline: as §1
K562 [3] = experiment: Apoptotic activity against human K562 cell line at 10 uM after 24 hrs; assay type: functional; outline: as §1
K562 [4] = experiment: Apoptotic activity against human K562 cell line at 10 uM after 8 hrs; assay type: functional; outline: as §1
Homo sapiens [5] = species on record: Homo sapiens; experiment: Apoptotic activity against peripheral blood cells of CML affected human (27-83 yrs) at onset phase at 10 uM after 48 hrs; assay type: functional
Outline: (§2)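 Bone marrow or peripheral blood cells harvested from 12 consecutive CML patients at onset. Cells cultured in vitro and treated at 10 µM for 24 and 48 h. Read-out by DNA fragmentation assay as % apoptosis.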

K562 [6] = experiment: BCR-ABL inactivation-independent inhibition of […]-induced apoptosis in human K562 cell at 10 uM by Western blot; assay type: functional, cell-based
Homo sapiens [7] = species on record: Homo sapiens; experiment: Apoptotic activity against peripheral blood cells of imatinib-resistant CML affected human (38-70 yrs) at blast crisis phase at 10 uM after 24 hrs; assay type: functional
Outline: (§3)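 Peripheral blood cells taken from 2 CML patients in blast crisis that evolved under imatinib treatment. Cells cultured in vitro and exposed at 10 µM for 24 and 48 h. Apoptosis scored as % by DNA fragmentation assay.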

K562 [8] = experiment: Decrease in procaspase 9 expression in human K562 cells by Western blot; assay type: functional, cell-based
Outline: (§4)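 Lysates of treated K562 cells taken after 24 h. Procaspase-8 and procaspase-9 immunoreactive bands assessed by Western blot.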

K562 [9] = experiment: Decrease in procaspase 8 expression in human K562 cells by Western blot; assay type: functional, cell-based; outline: as §4
Homo sapiens [10] = species on record: Homo sapiens; experiment: Apoptotic activity against peripheral blood cells of CML affected human (27-83 yrs) at onset phase at 10 uM after 24 hrs; assay type: functional; outline: as §2
Homo sapiens [11] = species on record: Homo sapiens; experiment: Apoptotic activity against peripheral blood cells of imatinib-resistant CML affected human (38-70 yrs) at blast crisis phase at 10 uM after 48 hrs; assay type: functional; outline: as §3

Compound: O=S1(=O)c2ccccc2NC(CO)c2cccn21 (racemic)
- Activity (K562 [1]): 19.3%
- Activity (K562 [2]): 23%
- Activity (K562 [3]): 19.6%
- Activity (K562 [4]): 5.3%

Compound: CCOC(=O)[C@H]1Nc2ccccc2S(=O)(=O)n2cccc21
- Activity (K562 [1]): 53.8%
- Activity (K562 [2]): 86.2%
- Activity (K562 [3]): 69%
- Activity (K562 [4]): 26.6%

Compound: CCOC(=O)CC1c2cccn2S(=O)(=O)c2ccccc2N1C(=O)c1ccc(C)cc1 (racemic)
- Activity (K562 [1]): 67.6%
- Activity (K562 [2]): 87.6%
- Activity (K562 [3]): 74.3%
- Activity (K562 [4]): 45%

Compound: O=C(O)CC1Nc2ccccc2S(=O)(=O)n2cccc21 (racemic)
- Activity (K562 [1]): 5.5%
- Activity (K562 [2]): 6.1%
- Activity (K562 [3]): 6.4%
- Activity (K562 [4]): 4.5%

Compound: CCOC(=O)[C@@H]1c2cccn2S(=O)(=O)c2ccccc2N1C(=O)c1ccc(C)cc1
- Activity (K562 [1]): 63%
- Activity (K562 [2]): 86.2%
- Activity (K562 [3]): 71.6%
- Activity (K562 [4]): 38%

Compound: CCOC(=O)CC1c2cccn2S(=O)(=O)c2ccccc2N1C(=O)c1ccc(F)cc1 (racemic)
- Activity (K562 [1]): 66.3%
- Activity (K562 [2]): 90.7%
- Activity (K562 [3]): 79%
- Activity (K562 [4]): 44.6%

Compound: CCOC(=O)C1c2cccn2S(=O)(=O)c2ccccc2N1C(=O)c1cccc2ccccc12 (racemic)
- Activity (K562 [1]): 66%
- Activity (K562 [2]): 87.6%
- Activity (K562 [3]): 77%
- Activity (K562 [4]): 43.7%

Compound: CCOC(=O)CC1c2cccn2S(=O)(=O)c2ccccc2N1C(=O)c1ccc(Cl)cc1 (racemic)
- Activity (K562 [1]): 65.5%
- Activity (K562 [2]): 90%
- Activity (K562 [3]): 78%
- Activity (K562 [4]): 43%

Compound: CCOC(=O)C1c2cccn2S(=O)(=O)c2ccccc2N1C(=O)c1ccccc1 (racemic)
- Activity (K562 [1]): 66.6%
- Activity (K562 [2]): 89.6%
- Activity (K562 [3]): 80%
- Activity (K562 [4]): 45%

Compound: CCOC(=O)C1Nc2ccccc2S(=O)(=O)n2cccc21 (racemic)
- Activity (K562 [1]): 61.3%
- Activity (K562 [2]): 89.7%
- Activity (K562 [3]): 76.3%
- Activity (Homo sapiens [5]): 70%
- Activity (K562 [6]): Active
- Activity (Homo sapiens [7]): 40%
- Activity (K562 [4]): 34%
- Activity (K562 [8]): inactive
- Activity (K562 [9]): Active
- Activity (Homo sapiens [10]): 50%
- Activity (Homo sapiens [11]): 60%

Compound: CCOC(=O)C1c2cccn2S(=O)(=O)c2ccccc2N1C(=O)c1ccc(Cl)cc1 (racemic)
- Activity (K562 [1]): 67%
- Activity (K562 [2]): 91.7%
- Activity (K562 [3]): 79.7%
- Activity (K562 [4]): 44.3%

Compound: Cc1ccc(NC(=O)c2ccc(CN3CCN(C)CC3)cc2)cc1Nc1nccc(-c2cccnc2)n1 [IMATINIB]
- Activity (K562 [1]): 70%
- Activity (K562 [2]): 71.2%
- Activity (K562 [3]): 71%
- Activity (K562 [4]): 66.7%

Compound: O=C(O)C1Nc2ccccc2S(=O)(=O)n2cccc21 (racemic)
- Activity (K562 [1]): 5.7%
- Activity (K562 [2]): 6.2%
- Activity (K562 [3]): 6.8%
- Activity (K562 [4]): 4.8%

Compound: CCOC(=O)[C@H]1c2cccn2S(=O)(=O)c2ccccc2N1C(=O)c1ccc(C)cc1
- Activity (K562 [1]): 57.8%
- Activity (K562 [2]): 81.8%
- Activity (K562 [3]): 67.6%
- Activity (K562 [4]): 33.1%

Compound: CCOC(=O)CC1c2cccn2S(=O)(=O)c2ccccc2N1C(=O)c1ccccc1 (racemic)
- Activity (K562 [1]): 68%
- Activity (K562 [2]): 92.3%
- Activity (K562 [3]): 79.5%
- Activity (K562 [4]): 45.3%

Compound: CCOC(=O)C1c2cccn2S(=O)(=O)c2ccccc2N1C(=O)c1ccc(C)cc1 (racemic)
- Activity (K562 [1]): 67.6%
- Activity (K562 [2]): 91.7%
- Activity (K562 [3]): 79.6%
- Activity (Homo sapiens [5]): 78%
- Activity (K562 [6]): Active
- Activity (Homo sapiens [7]): 55%
- Activity (K562 [4]): 45.6%
- Activity (K562 [9]): inactive
- Activity (Homo sapiens [10]): 55%
- Activity (Homo sapiens [11]): 78%

Compound: CCOC(=O)C1c2cccn2S(=O)(=O)c2ccccc2N1C(=O)c1ccc(F)cc1 (racemic)
- Activity (K562 [1]): 67.6%
- Activity (K562 [2]): 92%
- Activity (K562 [3]): 81%
- Activity (K562 [4]): 45.3%

Compound: CCOC(=O)[C@@H]1Nc2ccccc2S(=O)(=O)n2cccc21
- Activity (K562 [1]): 48.4%
- Activity (K562 [2]): 80.3%
- Activity (K562 [3]): 63.2%
- Activity (K562 [4]): 20.5%

Compound: CCOC(=O)CC1c2cccn2S(=O)(=O)c2ccccc2N1C(=O)c1cccc2ccccc12 (racemic)
- Activity (K562 [1]): 69%
- Activity (K562 [2]): 92.6%
- Activity (K562 [3]): 80%
- Activity (K562 [4]): 47%

Compound: CCOC(=O)CC1Nc2ccccc2S(=O)(=O)n2cccc21 (racemic)
- Activity (K562 [1]): 53%
- Activity (K562 [2]): 88.3%
- Activity (K562 [3]): 72%
- Activity (K562 [4]): 29.3%
